Holding throughout (format): functional
In experiment [1] the test system is Clostridioides difficile. Briefly: Antimicrobial activity against Clostridium difficile A422i harboring GyrA Asp81Asn mutant gene selected after 8 ug/ml of moxifloxacin by Etest method. Summed up: (§1)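 Stable in vitro-selected mutant tested for gatifloxacin susceptibility by Etest, per the manufacturer's instructions, with an 8 μg/ml breakpoint. For selection, the parent was grown in antibiotic-free brain heart infusion (BHI) for 24 h at 35°C under anaerobic conditions. […] Later steps used double the MIC. Stability was confirmed by three subcultures.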

Experiment [2] has as its system Clostridioides difficile. Briefly: Antimicrobial activity against Clostridium difficile BI2b harboring GyrB Arg447Lys mutant gene selected after 2 ug/ml of moxifloxacin by Etest method. Summed up:
as §1

The subject of experiment [3] is Clostridioides difficile. Briefly: Antimicrobial activity against Clostridium difficile BI2c harboring GyrB Arg447Lys mutant gene selected after 2 ug/ml of moxifloxacin by Etest method. Summed up:
as §1

Experiment [4] deals with Clostridioides difficile. The experiment can be described thus: Antimicrobial activity against Clostridium difficile BI2d harboring GyrB Arg447Lys and Asp426Asn mutant gene selected after 32 ug/ml of moxifloxacin by Etest method. Summed up: as §1
Experiment [5] relates to Clostridioides difficile. The experiment can be described thus: Antimicrobial activity against Clostridium difficile C253B selected after 4 ug/ml of levofloxacin by Etest method.
Experiment [6] has as its system Clostridioides difficile. Briefly: Antimicrobial activity against Clostridium difficile C253F selected after 8 ug/ml of levofloxacin by Etest method.
Experiment [7] concerns Clostridioides difficile. The experiment can be described thus: Antimicrobial activity against Clostridium difficile CD5E harboring GyrB Ser416Ala mutant gene selected after 8 ug/ml of levofloxacin by Etest method.
Experiment [8] relates to Clostridioides difficile. The experiment can be described thus: Antimicrobial activity against Clostridium difficile A422B selected after 4 ug/ml of levofloxacin by Etest method. Summed up:
as §1

For experiment [9], the system named is Clostridioides difficile. Briefly: Antimicrobial activity against Clostridium difficile A422F harboring GyrB Leu451Phe mutant gene selected after 8 ug/ml of levofloxacin by Etest method. Put shortly: as §1
Experiment [10] has as its system Clostridioides difficile. The experiment can be described thus: Antimicrobial activity against Clostridium difficile 630F harboring GyrA Ala118Val mutant gene selected after 8 ug/ml of levofloxacin by Etest method. Put shortly: as §1
Experiment [11] deals with Clostridioides difficile. Briefly: Antimicrobial activity against Clostridium difficile BI2B selected after 4 ug/ml of levofloxacin by Etest method. Put shortly: as §1
In experiment [12] the test system is Clostridioides difficile. Briefly: Antimicrobial activity against Clostridium difficile C253b selected after 2 ug/ml of moxifloxacin by Etest method.
For experiment [13], the system named is Clostridioides difficile. The experiment can be described thus: Antimicrobial activity against Clostridium difficile C253h harboring GyrA Ala118Ser mutant gene selected after 8 ug/ml of moxifloxacin by Etest method.
Experiment [14] concerns Clostridioides difficile. Briefly: Antimicrobial activity against Clostridium difficile CD5a harboring GyrB Ser416Ala mutant gene selected after 2 ug/ml of moxifloxacin by Etest method.
Experiment [15] deals with Clostridioides difficile. The experiment can be described thus: Antimicrobial activity against Clostridium difficile CD5f harboring GyrB Ser416Ala mutant gene selected after 4 ug/ml of moxifloxacin by Etest method.
Experiment [16] deals with Clostridioides difficile. The experiment can be described thus: Antimicrobial activity against Clostridium difficile CD5h harboring GyrA Ala118Ser, Thr82Ala and GyrB Ser416Ala mutant gene selected after 8 ug/ml of moxifloxacin by Etest method.
Experiment [17] concerns Clostridioides difficile. The experiment can be described thus: Antimicrobial activity against Clostridium difficile A422f selected after 4 ug/ml of moxifloxacin by Etest method. Put shortly: as §1
Experiment [18] relates to Clostridioides difficile. The experiment can be described thus: Antimicrobial activity against Clostridium difficile 630e selected after 4 ug/ml of moxifloxacin by agar dilution method. A general note: In agar dilution the substance is mixed into plates at graded concentrations.
Experiment [19] relates to Clostridioides difficile. Briefly: Antimicrobial activity against Clostridium difficile BI2c harboring GyrB Arg447Lys mutant gene selected after 2 ug/ml of moxifloxacin by agar dilution method.
Experiment [20] concerns Clostridioides difficile. Briefly: Antimicrobial activity against Clostridium difficile BI2f harboring GyrB Arg447Lys and Asp426Asn mutant gene selected after 32 ug/ml of moxifloxacin by agar dilution method.
The test system of experiment [21] is Clostridioides difficile. The experiment can be described thus: Antimicrobial activity against Clostridium difficile C253A selected after 4 ug/ml of levofloxacin by agar dilution method.
Experiment [22] deals with Clostridioides difficile. The experiment can be described thus: Antimicrobial activity against Clostridium difficile CD5E harboring GyrB Ser416Ala mutant gene selected after 8 ug/ml of levofloxacin by agar dilution method.
Experiment [23] relates to Clostridioides difficile. The experiment can be described thus: Antimicrobial activity against Clostridium difficile CD5F harboring GyrB Ser416Ala mutant gene selected after 8 ug/ml of levofloxacin by agar dilution method.
Experiment [24] has as its system Clostridioides difficile. Briefly: Antimicrobial activity against Clostridium difficile 630 expressing tcdA and tcdB gene by agar dilution method.
Experiment [25] concerns Clostridioides difficile. Briefly: Antimicrobial activity against Clostridium difficile A422A selected after 4 ug/ml of levofloxacin by agar dilution method.
Experiment [26] concerns Clostridioides difficile. The experiment can be described thus: Antimicrobial activity against Clostridium difficile A422F harboring GyrB Leu451Phe mutant gene selected after 8 ug/ml of levofloxacin by agar dilution method.
Experiment [27] deals with Clostridioides difficile. The experiment can be described thus: Antimicrobial activity against Clostridium difficile A422G harboring GyrA Thr82Ile and GyrB Leu451Phe mutant genes selected after 8 ug/ml of levofloxacin by agar dilution method.
Experiment [28] has as its system Clostridioides difficile. The experiment can be described thus: Antimicrobial activity against Clostridium difficile 630E harboring GyrA Ala118Val mutant gene selected after 8 ug/ml of levofloxacin by agar dilution method.
Experiment [29] deals with Clostridioides difficile. The experiment can be described thus: Antimicrobial activity against Clostridium difficile BI2A selected after 4 ug/ml of levofloxacin by agar dilution method.
Experiment [30] relates to Clostridioides difficile. The experiment can be described thus: Antimicrobial activity against Clostridium difficile BI2C selected after 4 ug/ml of levofloxacin by agar dilution method.
For experiment [31], the system named is Clostridioides difficile. The experiment can be described thus: Antimicrobial activity against Clostridium difficile BI2D harboring GyrB Glu466Lys mutant gene selected after 8 ug/ml of levofloxacin by agar dilution method.
For experiment [32], the system named is Clostridioides difficile. The experiment can be described thus: Antimicrobial activity against Clostridium difficile BI2E harboring GyrB Glu466Lys mutant gene selected after 8 ug/ml of levofloxacin by agar dilution method.
In experiment [33] the test system is Clostridioides difficile. Briefly: Antimicrobial activity against Clostridium difficile BI2F harboring GyrB Glu466Lys mutant gene selected after 8 ug/ml of levofloxacin by agar dilution method.
In experiment [34] the test system is Clostridioides difficile. Briefly: Antimicrobial activity against Clostridium difficile BI2 by agar dilution method.
In experiment [35] the test system is Clostridioides difficile. The experiment can be described thus: Antimicrobial activity against Clostridium difficile C253b selected after 2 ug/ml of moxifloxacin by agar dilution method.
Experiment [36] has as its system Clostridioides difficile. Briefly: Antimicrobial activity against Clostridium difficile C253c selected after 2 ug/ml of moxifloxacin by agar dilution method.
In experiment [37] the test system is Clostridioides difficile. Briefly: Antimicrobial activity against Clostridium difficile C253f selected after 4 ug/ml of moxifloxacin by agar dilution method.
Experiment [38] has as its system Clostridioides difficile. The experiment can be described thus: Antimicrobial activity against Clostridium difficile CD5b harboring GyrB Ser416Ala mutant gene selected after 2 ug/ml of moxifloxacin by agar dilution method.
The test system of experiment [39] is Clostridioides difficile. Briefly: Antimicrobial activity against Clostridium difficile CD5d harboring GyrB Ser416Ala mutant gene selected after 4 ug/ml of moxifloxacin by agar dilution method.
Experiment [40] deals with Clostridioides difficile. The experiment can be described thus: Antimicrobial activity against Clostridium difficile CD5e harboring GyrB Ser416Ala mutant gene selected after 4 ug/ml of moxifloxacin by agar dilution method.
Experiment [41] concerns Clostridioides difficile. Briefly: Antimicrobial activity against Clostridium difficile CD5h harboring GyrA Ala92Glu and GyrB Ser416Ala mutant genes selected after 8 ug/ml of moxifloxacin by agar dilution method.
The subject of experiment [42] is Clostridioides difficile. Briefly: Antimicrobial activity against Clostridium difficile A422a selected after 2 ug/ml of moxifloxacin by agar dilution method.
For experiment [43], the system named is Clostridioides difficile. The experiment can be described thus: Antimicrobial activity against Clostridium difficile A422d selected after 4 ug/ml of moxifloxacin by agar dilution method.

Some results are limits rather than exact numbers.

With `COc1c(N2CCNC(C)C2)c(F)cc2c(=O)c(C(=O)O)cn(C3CC3)c12` (stereo not drawn) [GATIFLOXACIN], the minimum inhibitory concentration (MIC) in the experiment on Clostridioides difficile [1] is no less than 32 µg/mL; in the experiment with Clostridioides difficile [2] it was 1.5 µg/mL; in the experiment with Clostridioides difficile [3], 1.5 µg/mL; in the experiment with Clostridioides difficile [4], 6 µg/mL; with Clostridioides difficile [5], 0.5 µg/mL; in the experiment with Clostridioides difficile [6], 1 µg/mL. The MIC came to 2 µg/mL in the experiment with Clostridioides difficile [7]; 1 µg/mL in the experiment with Clostridioides difficile [8]; 2 µg/mL in the experiment with Clostridioides difficile [9]; 3 µg/mL in the experiment with Clostridioides difficile [10]; 2 µg/mL with Clostridioides difficile [11]; 1 µg/mL with Clostridioides difficile [12]. Moreover, the minimal inhibitory concentration (MIC) in the experiment on Clostridioides difficile [13] was 8 µg/mL; in the experiment on Clostridioides difficile [14], 0.75 µg/mL; with Clostridioides difficile [15], 0.75 µg/mL; in the experiment with Clostridioides difficile [16], 16 µg/mL; in the experiment with Clostridioides difficile [17], 1.5 µg/mL.

Regarding `C[C@H]1COc2c(N3CCN(C)CC3)c(F)cc3c(=O)c(C(=O)O)cn1c23.C[C@H]1COc2c(N3CCN(C)CC3)c(F)cc3c(=O)c(C(=O)O)cn1c23.O` [LEVOFLOXACIN], the minimum inhibitory concentration (MIC) with Clostridioides difficile [18] was found to be 4 µg/mL; with Clostridioides difficile [19], 8 µg/mL; in the experiment on Clostridioides difficile [20], 64 µg/mL; with Clostridioides difficile [21] it was 1 µg/mL; in the experiment with Clostridioides difficile [22], 2 µg/mL; in the experiment with Clostridioides difficile [23] it was 2 µg/mL. Moreover, the MIC turned out to be 2 µg/mL against Clostridioides difficile [24]; 1 µg/mL in the experiment with Clostridioides difficile [25]; 2 µg/mL in the experiment on Clostridioides difficile [26]; 64 µg/mL with Clostridioides difficile [27]; 8 µg/mL with Clostridioides difficile [28]; 1 µg/mL with Clostridioides difficile [29]. The minimum inhibitory concentration (MIC) in the experiment with Clostridioides difficile [30] amounted to 1 µg/mL; in the experiment on Clostridioides difficile [31], 16 µg/mL; in the experiment with Clostridioides difficile [32] it was 16 µg/mL; with Clostridioides difficile [33], 16 µg/mL; against Clostridioides difficile [34] it was 2 µg/mL; with Clostridioides difficile [35], 4 µg/mL. Also, the minimum inhibitory concentration (MIC) in the experiment on Clostridioides difficile [36] came out at 4 µg/mL; in the experiment with Clostridioides difficile [37], 4 µg/mL; in the experiment on Clostridioides difficile [38], 2 µg/mL; in the experiment with Clostridioides difficile [39], 2 µg/mL; in the experiment on Clostridioides difficile [40], 2 µg/mL; with Clostridioides difficile [41], 16 µg/mL. The minimal inhibitory concentration (MIC) in the experiment with Clostridioides difficile [42] and with Clostridioides difficile [43] was 4 µg/mL throughout.

One may read the MIC as the lowest concentration found to suppress growth.
